From PubChem
RGS4 block: human RGS4 inhibition; P49798; HEK293 M3R/RGS4 inducible, Fluo-4 calcium flux; active compounds read high; triggered by carbachol at its EC20; B-score at 10 µM; actives 0.45% (n = 310,000); AID 463165;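 active = B-score, a plate-corrected calcium signal, over three deviations above library mean, with baseline fluorescence within five deviations of library mean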;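 note: RGS4 expression induced by doxycycline in cells with stable M3 receptor; B-score is computed from the integrated fluorescence ratio over baseline after carbachol; higher B-score means a larger calcium signal and so more RGS4 inhibition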
Target sequence (P49798 whole entry, looked up): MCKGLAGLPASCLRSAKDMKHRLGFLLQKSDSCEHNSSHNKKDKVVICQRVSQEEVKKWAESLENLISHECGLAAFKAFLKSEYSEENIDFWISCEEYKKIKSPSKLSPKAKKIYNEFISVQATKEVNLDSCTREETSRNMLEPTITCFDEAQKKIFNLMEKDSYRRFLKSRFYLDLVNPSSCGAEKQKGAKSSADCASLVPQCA
MrgX1 agonist: agonists of human MrgX1 receptor | B-score at 10 µM | Q96LB2 | actives 0.44% (n = 310,000) | MrgX1-HEK293 cells, Fluo-4 calcium fluorescence, agonist mode; active compounds read high | AID 588627;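 active = calcium response B-score plate-corrected fluorescence ratio at least 3 library SD, with starting fluorescence B-score inside 5 SD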
Target sequence (Q96LB2 whole entry, looked up): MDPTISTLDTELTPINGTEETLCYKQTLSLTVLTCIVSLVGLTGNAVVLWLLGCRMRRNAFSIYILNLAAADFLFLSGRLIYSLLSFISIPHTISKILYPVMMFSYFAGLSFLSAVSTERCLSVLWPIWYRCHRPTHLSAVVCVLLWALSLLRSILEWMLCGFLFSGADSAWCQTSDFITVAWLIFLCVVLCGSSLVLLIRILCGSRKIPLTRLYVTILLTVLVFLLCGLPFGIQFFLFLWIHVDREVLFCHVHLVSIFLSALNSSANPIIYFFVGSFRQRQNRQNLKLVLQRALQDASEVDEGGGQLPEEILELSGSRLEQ
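Test system: Stable human MrgX1 HEK293 cell line | Schedule: Overnight plating before 1 h dye loading | Read-out basis: Baseline-normalised fluorescence change ratio, B-scored | Detection: Kinetic calcium dye fluorescence, Fluo-4 NW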
MrgX1 antagonist: blocks BAM8-22 activation of human MrgX1 receptor; MRGX1-HEK293 calcium flux, Fluo-4, BAM8-22 antagonism; active compounds read low; B-score at 10 µM; actives 1.3% (n = 310,000);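 active = calcium-response B-score plate-corrected more than 3 library SD below zero, starting fluorescence within 5 deviations, no agonist response on first addition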;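 note: peak minus trough fluorescence over baseline after final BAM8-22 challenge near maximal dose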
RGS4 pot: RGS4 potentiation or activation; HEK293 M3R/inducible RGS4, carbachol calcium flux Fluo4; active compounds read low; B-score at 10 µM; actives 0.92% (n = 310,000); AID 463111;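 active = B-score of the integrated calcium signal more than 4 SD below the library mean, with starting fluorescence not abnormally high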;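 note: negative B-score means reduced calcium response which marks RGS4 activation or potentiation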
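Detection: kinetic calcium fluorescence imaging with Fluo4-AM dye, 2 µM / Material: HEK293 cells with stable M3R and inducible RGS4 / Schedule: recording 10 s baseline at 1 Hz, 100 s post-agonist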
MrgX1 allo act: allosterically activates human MrgX1 receptor signaling | MrgX1-HEK293, Fluo-4 calcium flux, FDSS; active compounds read high | B-score at 10 µM | actives 0.63% (n = 310,000);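 active = plate-corrected calcium response at least 3 library SD above typical, normal starting fluorescence, not activating the receptor alone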;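 note: compound read alongside a low EC10 to EC30 dose of BAM8-22 agonist; peak minus trough fluorescence over baseline measured at the second addition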
Numbers stand for hits; 0 = inactive; - = no result given. Compounds with a hit are over-represented: about 3.5% of the library has one in this group of screens.

SMILES	RGS4 block	MrgX1 agonist	MrgX1 antagonist	RGS4 pot	MrgX1 allo act
COc1cccc(CCNC(=O)CCc2nnc(Cc3cc(OC)ccc3OC)o2)c1	0	0	0	0	0
CCCNC(=O)Cn1c(=O)/c(=C\c2ccc(-c3ccc([N+](=O)[O-])cc3)o2)s/c1=C\C(=O)C(C)(C)C	0	0	-9.5	0	0
COc1ccc2oc(=O)c(C(=O)NCc3ccc4c(c3)OCO4)cc2c1	0	0	-6.1	0	0
Cc1noc(C)c1C(=O)N1CCCC(C(=O)c2cccc(C(F)(F)F)c2)C1 (stereo not given)	0	0	0	0	0
COc1cccc(-n2nnnc2S(C)(=O)=O)c1	0	48	0	0	0
Fc1ccc(CNc2nc(-c3cccnc3)nc3ccccc23)cc1	0	35	0	-7.1	0
Cc1cccc(-c2oc3ccccc3c2-c2ccc3c(c2)OCO3)c1	0	0	-6	0	0
Cn1c2ccccc2c(=O)c2c(=O)n(-c3ccccc3)c(C3CCCCC3)nc21	0	0	0	0	0
Cc1nc2scc(-c3ccccc3)c2c(=O)n1N=C1C=CC(=O)C=C1	0	-	-	-7.7	-
NC(=O)C1CCN(c2ncnc3c(-c4ccccc4)nsc23)CC1	0	0	0	0	0
CN(C)c1nc2ccc(OCCN3CCCCC3)cc2s1	0	0	0	-7.33	0
CCC(=O)c1ccccc1OCCCN1CCC(Cc2ccccc2)CC1	0	0	-5.6	0	0
O=c1ccc2cc3c([nH]c4ccc(Br)cc43)oc-2c1O	0	0	0	0	11
CCOC(=O)CCS(=O)(=O)c1ccc(-c2ccc(S(=O)(=O)CCC(=O)OCC)cc2)cc1	0	0	-7.1	0	0
O=c1c(-c2nc3ccccc3o2)c2oc3ccccc3n2c2ccccc12	0	-	-	-9.6	-
O=C(Cn1nnc2ccccc2c1=O)NCCc1ccc(F)cc1	0	0	-5	0	0
Cc1ccc(S(=O)(=O)NNC(=O)c2cccc(O)c2)cc1	0	0	-6.5	0	0
C=CCOc1ccc(/C=C2\SC(=Nc3cccnc3)NC2=O)cc1	0	0	-4.9	0	0
COc1ccccc1NC(=O)Cc1noc(CSc2nnc(C)s2)n1	0	0	0	0	0
CC1=C/C(=N\OS(=O)(=O)c2ccccc2)C(C(C)C)=CC1=O	-	0	-4.6	-	0
Cc1ccc2nc(NC(=O)C3CC3C)sc2c1 (stereo not given)	0	0	0	0	0
O=C(CNC(=O)C(c1ccccc1)c1ccccc1)N/N=C/c1ccc(O)cc1O	0	0	-5.7	0	0
Cc1ccccc1Nc1nnc(SCC2CCCCO2)s1 (stereo not given)	0	0	0	0	0
CC(C)=CCCC(C)CN1CCC(n2nccc2NC(=O)c2cccnc2)CC1 (stereo not given)	0	0	0	0	0
Cc1c(-c2ccc(F)cc2)nc(N)c(C#N)c1-c1ccco1	0	0	0	0	0
SMILES	RGS4 block	MrgX1 agonist	MrgX1 antagonist	RGS4 pot	MrgX1 allo act
CCOC(=O)c1ccc(NC(=S)N2CCCC(C(=O)N3CCCC3)C2)cc1 (stereo not given)	0	0	0	0	0
CCN1CCN(c2ncc(C(=O)Nc3cc(Cl)c(OC)cc3OC)c3ccccc23)CC1	0	-	-	-7.3	-
COCCC(=O)N1CCC(Oc2ccc(C(=O)NCc3ncc(C)[nH]3)cc2)CC1	0	0	0	0	0
O/N=C/c1cn(-c2ccccc2)nc1-c1ccccc1	0	0	0	0	0
COc1ccc(/C=C/C(=O)C2C(=O)C=C(C)OC2=O)cc1O (stereo not given)	0	0	-4.67	0	0
COc1ccc(-c2nc3c4ccccc4ccn3c2CN2CCOCC2)cc1OC	0	0	0	0	0
Nc1nonc1-c1nc2ccccc2n1CC(=O)NC1CCCC1	0	0	0	0	0
CCC(C)(C)NC(=O)CN(C(=O)CCC(=O)Nc1nccs1)c1cccc(C)c1C	0	0	0	0	0
COc1ccc(-c2c(C)n([O-])c3c([n+]2=O)CCCCC3)cc1OC	0	0	0	0	0
Cc1nc2sc(C(=O)c3ccccc3)c(N)c2c(C)c1C	0	0	0	0	0
Nc1nonc1NC(=O)NN=C1CCCCC1	0	0	-5.9	0	0
COc1ccc(C2(c3ccc(OC)cc3)NC(=O)N(CC(=O)Nc3ccc(C(=O)N(C)C)cc3)C2=O)cc1	0	0	-6.4	0	0
COc1cccc(NC(=O)CC(=O)c2ccccc2)c1	0	0	0	0	0
O=C(CN1CCCCC1)N1c2ccccc2Oc2ccccc21	0	0	0	-7.5	0
Nc1c(C(=O)NCCc2ccc(Cl)cc2)sc2ccc(S(=O)(=O)N3CCCCC3)cc12	9	0	0	0	0
CC1CCN(CCCCOc2ccc(F)cc2)CC1	0	0	0	0	0
CCN(CC)S(=O)(=O)c1ccc(C(=O)NCC2CCCCC2)cc1	0	0	0	0	0
COc1ccc(-n2nc(C(=O)N3CCCCC3)c(C)c(C#N)c2=O)cc1	0	0	-5.8	0	0
CCN1CCN(c2nn3c(=O)c4ccccc4nc3c3ccccc23)CC1	0	0	0	-8.6	0
Cc1ccc(OCC(=O)Nc2nnc(S(=O)(=O)N3CCC(C)CC3)s2)cc1	0	0	0	0	0
COc1ccc(NC(=O)c2cc(S(=O)(=O)N3CCOCC3)cs2)cc1	0	0	0	0	0
Oc1cc(-n2cccn2)c(O)cc1-n1cccn1	0	0	0	0	0
CCn1c2ccccc2c2cc(/C=N/n3cn[nH]c3=S)ccc21	0	0	0	0	0
CC(C)C(=O)N1CCN(c2ccccc2NC(=S)NC(=O)Cc2ccccc2)CC1	0	0	0	0	0
CCOC(=O)Nc1ccc2c(c1)N(C(=O)CCN(C)C)c1ccccc1S2	0	0	0	-7	0
COc1ccccc1N(CC(=O)NCCSCc1cccc(C)c1)S(=O)(=O)c1ccccc1	0	0	0	-8.6	0
CC(C)CN(CCCNC(=O)CN1C(=O)COc2ccc(S(=O)(=O)N3CCOCC3)cc21)CC(C)C	0	0	0	0	0
O=C(CSc1nnc2ncccn12)Nc1cccc2ccccc12	0	0	0	0	0
CC(C)N(CCC(=O)c1ccc2ccccc2c1)Cc1ccccc1	-	38.9	0	-	0
